# Key:
# [1] = system: human SMA patient fibroblasts; conditions: commercially available GSK-3 inhibitors; cited from earlier work
# [2] = system: primary immature cortical neurons; experiment: Oxidative stress; format: cell-based
# Method in brief: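 Primary cortical neurons were exposed to test compound (20 μM) with or without homocysteic acid (HCA, 5 mM), which depletes glutathione. Survival was read by MTT assay after 48 h and expressed as percent of the no-inhibitor control, mean ± SEM. Live/dead staining with calcein AM and ethidium homodimer was done in parallel.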
# Δ7 SMA KO mouse [3] = experiment: Δ7 SMA KO mouse model: tube test; format: in vivo; conditions: 75 mg/kg once a day; postnatal day 6, 8, 10 and 12
# Δ7 SMA KO mouse [4] = experiment: Δ7 SMA KO mouse model: negative geotaxis test; format: in vivo; conditions: 75 mg/kg once a day
# Δ7 SMA KO mouse [5] = experiment: Δ7 SMA KO neonatal mouse model: survival, body weight, tolerability; format: in vivo
# PKCβ2 = PKCβ2 (Homo sapiens, UniProt P05771); experiment: Kinase inhibition assay; format: biochemical
# Chain of PKCβ2 (P05771 1-673 isoform P05771-2): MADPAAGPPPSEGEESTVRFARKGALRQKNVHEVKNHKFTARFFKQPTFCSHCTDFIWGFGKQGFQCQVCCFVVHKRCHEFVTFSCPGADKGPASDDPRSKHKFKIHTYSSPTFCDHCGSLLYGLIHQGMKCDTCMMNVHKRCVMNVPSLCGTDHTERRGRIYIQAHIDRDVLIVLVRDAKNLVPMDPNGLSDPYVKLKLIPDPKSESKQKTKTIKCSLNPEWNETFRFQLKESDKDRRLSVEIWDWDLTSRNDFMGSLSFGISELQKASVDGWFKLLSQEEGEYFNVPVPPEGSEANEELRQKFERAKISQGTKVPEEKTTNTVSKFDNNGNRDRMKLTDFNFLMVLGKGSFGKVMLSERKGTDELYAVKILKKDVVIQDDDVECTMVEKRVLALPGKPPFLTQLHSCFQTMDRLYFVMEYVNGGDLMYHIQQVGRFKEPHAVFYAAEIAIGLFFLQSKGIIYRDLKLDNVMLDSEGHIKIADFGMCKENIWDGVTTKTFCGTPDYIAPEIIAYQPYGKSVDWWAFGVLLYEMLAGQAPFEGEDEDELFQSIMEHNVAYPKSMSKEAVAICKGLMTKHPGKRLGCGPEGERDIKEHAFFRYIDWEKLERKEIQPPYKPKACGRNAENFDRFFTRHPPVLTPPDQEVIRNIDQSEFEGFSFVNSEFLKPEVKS
# GSK-3 = GSK-3 inhibition in the presence of 10 µM ATP; format: biochemical; conditions: read-out: GSK-3 IC50; tested in the presence of 10 µM ATP
# [6] = system: human SMA patient fibroblasts; experiment: SMN protein level in SMA patient fibroblasts by western blot; format: cell-based; conditions: 72 h
# Method in brief: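 Fibroblasts from SMA patients were exposed to test compound (20, 25 or 30 μM) or DMSO vehicle for 72 h. SMN protein was assessed by Western blot and quantified from three separate experiments.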
compound,measurement,setting,value
CHIR98014,elevation of SMN levels in vitro,[1],shown to elevate SMN levels in vitro
"COc1ccc(CNC(=O)Nc2ncc([N+](=O)[O-])s2)cc1 [AR-A014418, reference compound]",protection in the HCA oxidative stress model,"[2]; HCA 5 mM, MTT assay",provided some protection
same,elevation of SMN levels in vitro,[1],shown to elevate SMN levels in vitro
O=C1Cc2c([nH]c3ccc([N+](=O)[O-])cc23)-c2ccccc2N1 [alsterpaullone],elevation of SMN levels in vitro,[1],shown to elevate SMN levels in vitro
"Cn1cc(C2=C(c3coc4ccccc34)C(=O)NC2=O)c2cc(Br)ccc21 [BIP-135, 3-(5-bromo-1-methyl-1H-indol-3-yl)-4-(benzofuran-3-yl)pyrrole-2,5-dione]","tube test parameters (time hanging, number of pulls, hind-limb strength score, tube test score)",Δ7 SMA KO mouse [3],no significant treatment effect
same,overall motor function (geotaxis and tube test),Δ7 SMA KO mouse [4],did not improve the overall motor function
same,percent of KO mice that completed the geotaxis test,"Δ7 SMA KO mouse [4]; P12, p = 0.0315",more KO animals treated with BIP-135 completed the geotaxis test
same,latency to complete the negative geotaxis test,Δ7 SMA KO mouse [4]; p = 0.0683,no significant treatment effects
same,tolerability / toxicity in SMA KO animals,"Δ7 SMA KO mouse [5]; 75 mg/kg IP, 100% DMSO as vehicle",did not appear to be toxic and was well-tolerated
same,effect on SMA KO body weight versus vehicle,"Δ7 SMA KO mouse [5]; 75 mg/kg once a day, p = 0.0435, after around P6",showed an improvement in body weight
same,IC50,PKCβ2,219 nM
same,increase in SMN levels compared to vehicle treated cells,"[6]; 25 µM, western blot",7 fold
same,toxicity in SMA patient fibroblasts (bell-shaped dose-response),[6]; higher concentrations,some toxicity at higher concentrations
same,protection of HCA-treated cortical neurons (survival),"[2]; 20 µM, HCA 5 mM, MTT assay, HCA alone approximately 25 percent survival",about 80%
same,protection in the HCA oxidative stress model,"[2]; HCA 5 mM, MTT assay",able to protect at a lower concentration
same,toxicity to neurons exposed to compound alone,[2]; absence of HCA,No significant toxicity

# From PMC3279955 (ACS chemical neuroscience, 2012)
